Experimental data from different studies.
Read-out: cell growth or viability

SMILES | cell line | test | conditions | IC50 [µM]
O=C1Nc2ccc(OC(F)(F)F)cc2C(=O)CCc2ccccc21 | L6 |  |  | 44
CCN1C(=O)N(c2c(F)c(OC)cc(OC)c2F)Cc2cnc3[nH]c(CN4CCOCC4)cc3c21 | MDA-MB-453 | ATP luminescence | 96 h | 0.0764
COc1ccc2oc(C(=O)c3ccccc3)cc2c1-c1ccccc1 | L1210 |  | 48 h | > 50
COc1cccc2c1C(=O)c1c(O)c3c(c(O)c1C2=O)C[C@@](O)(C(=O)CO)C[C@@H]3O[C@H]1C[C@H](N)[C@H](O)[C@H](C)O1 | GISTT1 | resazurin | 72 h | 0.31
CC(C)[C@H](N)c1nc2cc(-c3ccnnc3)sc2c(=O)[nH]1 | COLO 205 | MTT |  | 5.97
O=C1Nc2ccc(C(F)(F)F)cc2C(=O)CCc2ccccc21 | L6 |  |  | 9
C#C[C@]1(O)CC[C@H]2[C@@H]3CCC4=Cc5oncc5C[C@]4(C)[C@H]3CC[C@@]21C | GISTT1 | resazurin | 72 h | > 1
O=C1Nc2ccc(F)cc2C(=O)CCc2ccccc21 | L6 |  |  | 110
C=C(C)C(=O)Nc1ccc(-c2c(-c3ccc(Oc4nccc(C)n4)c(F)c3)c3c(N)ncnc3n2C)cc1 | MDA-MB-453 | ATP luminescence | 96 h | > 10
COC(=O)Nc1nc2ccc(C(=O)c3ccccc3)cc2[nH]1 | GISTT1 | resazurin | 72 h | 0.81
O=c1ncccn1[C@@H]1O[C@H](CO)[C@@H](O)[C@H]1O | MEC1 |  | 48 h | 195
O=c1c(O)c(-c2ccc(O)c(O)c2)oc2cc(O)cc(O)c12 | SCaBER | ATP luminescence | 72 h | 24.2
CC(C)[C@H](N)c1nc2cc(-c3ccnc(Cl)c3)sc2c(=O)[nH]1 | COLO 205 | MTT |  | 1.6
CC(C)=CCC/C(C)=C/COc1ccc2ccc(=O)oc2c1 | COLO 205 | MTT | 72 h | 63.1
COc1cc(Nc2nccc(-c3cnn4nc(OC)ccc34)n2)cc(C(F)(F)F)c1 | NCI-H1838 | ATP luminescence |  | > 3
C#C[C@]1(CO)O[C@@H](n2cnc3c(N)nc(F)nc32)C[C@@H]1O | MDCK-II | MTT | 48 h | 377
O=C1CCc2ncccc2C(=O)Nc2ccccc21 | L6 |  |  | 160
COc1ccc(/C=C\c2cc(OC)c(OC)c(OC)c2)cc1O | L1210 |  | 48 h | 0.0032
O=C1Nc2ccccc2C(=O)CCc2ccc(F)cc21 | L6 |  |  | 110
O=C1c2c(O)ccc(O)c2C(=O)c2c(NCCNCCO)ccc(NCCNCCO)c21 | GISTT1 | resazurin | 72 h | 0.42

SMILES | cell line | test | conditions | IC50 [µM]
O=[N+]([O-])c1ccc(Cn2cc(Cn3c4ccccc4c4nc5ccccc5nc43)nn2)cc1 | INS1 | MTT | 24 h | > 100
COc1cc([C@@H]2c3cc4c(cc3[C@@H](O[C@@H]3O[C@@H]5CO[C@@H](C)O[C@H]5[C@H](O)[C@H]3O)[C@H]3COC(=O)[C@H]23)OCO4)cc(OC)c1O | GISTT1 | resazurin | 72 h | > 1
N[C@@H](CC(=O)N1CCN(C(c2ccc(F)cc2)c2ccc(F)cc2)CC1)C(=O)N1Cc2ccccc2C1 | RS4-11 | ATP luminescence | 24 h | 28.3
CC(C)[C@@H](N)c1nc2cc(-c3ccncc3F)sc2c(=O)[nH]1 | COLO 205 | MTT |  | 1.19
CC(=O)[C@]1(O)Cc2c(O)c3c(c(O)c2[C@@H](O[C@H]2C[C@H](N)[C@H](O)[C@H](C)O2)C1)C(=O)c1ccccc1C3=O | GISTT1 | resazurin | 72 h | 0.1
COc1ccccc1C(=O)c1cc2c(-c3ccccc3)c(O)ccc2o1 | L1210 |  | 48 h | > 50
COc1cc(N(C)CCN(C)C)c(NC(=O)/C=C/C(C)C)cc1Nc1nc(N2CCc3sccc3C2)c2sccc2n1 | NCI-H460 | MTT |  | > 50
Nc1nc(F)nc2c1ncn2[C@@H]1O[C@H](COP(=O)(O)O)[C@@H](O)[C@@H]1O | GISTT1 | resazurin | 72 h | > 1
O=c1c(O[C@@H]2O[C@H](CO)[C@@H](O)[C@H](O)[C@H]2O)c(-c2ccc(O)c(O)c2)oc2cc(O)cc(O)c12 | SCaBER | ATP luminescence | 72 h | 8.66
COc1cccc(C(=O)c2cc3c(-c4ccccc4)c(OC)ccc3o2)c1 | L1210 |  | 48 h | 10
CCOC(=O)c1ccc2c(c1)C(=O)CCc1ccccc1C(=O)N2 | L6 |  |  | 15
COc1c2ccoc2c(OCC=C(C)C)c2oc(=O)ccc12 | COLO 205 | MTT | 72 h | > 100
O=C1CCc2ccccc2CC(=O)c2ccccc2N1 | L6 |  |  | > 380
COc1cccc(C(=O)c2cc3c(-c4ccccc4)c(O)ccc3o2)c1 | L1210 |  | 48 h | 38
O=C1Nc2ccccc2C(=O)CCCc2ccccc21 | L6 |  |  | 130
C=CC(=O)Nc1cc(Nc2nc(N3CCOCC3)c3sccc3n2)c(OC)cc1N(C)CCN(C)C | NCI-H460 | MTT |  | > 50
COc1cc([C@@H]2c3cc4c(cc3[C@@H](O[C@@H]3O[C@@H]5CO[C@@H](c6cccs6)O[C@H]5[C@H](O)[C@H]3O)[C@H]3COC(=O)[C@H]23)OCO4)cc(OC)c1O | GISTT1 | resazurin | 72 h | > 1
COc1ccc(C(=O)c2cc3c(-c4ccccc4)c(O)ccc3o2)cc1 | L1210 |  | 48 h | 1.3
CCC(=O)Nc1cc(Nc2nc(N3CCc4sccc4C3)c3cccnc3n2)c(OC)cc1N1CCOCC1 | NCI-H460 | MTT |  | > 50
